Where two headings read alike, the source gives them in different places.
Key:
[1] = Cytotoxicity, CellTiter 96 assay in HepG2 cells; assay type: cell-based, human; details: human, hepatocellular carcinoma (HepG2) cells
Summary of the method: (§1)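 Colorimetric non-radioactive cell proliferation read-out (CellTiter 96). CC50 is the test compound concentration that inhibited cell growth by 50%.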

CYP 2C8 = target: T1, CYP 2C8 (Homo sapiens, UniProt P10632); test: CYP inhibition in human liver microsomes; assay type: in vitro ADME
T1 sequence (P10632 1-490): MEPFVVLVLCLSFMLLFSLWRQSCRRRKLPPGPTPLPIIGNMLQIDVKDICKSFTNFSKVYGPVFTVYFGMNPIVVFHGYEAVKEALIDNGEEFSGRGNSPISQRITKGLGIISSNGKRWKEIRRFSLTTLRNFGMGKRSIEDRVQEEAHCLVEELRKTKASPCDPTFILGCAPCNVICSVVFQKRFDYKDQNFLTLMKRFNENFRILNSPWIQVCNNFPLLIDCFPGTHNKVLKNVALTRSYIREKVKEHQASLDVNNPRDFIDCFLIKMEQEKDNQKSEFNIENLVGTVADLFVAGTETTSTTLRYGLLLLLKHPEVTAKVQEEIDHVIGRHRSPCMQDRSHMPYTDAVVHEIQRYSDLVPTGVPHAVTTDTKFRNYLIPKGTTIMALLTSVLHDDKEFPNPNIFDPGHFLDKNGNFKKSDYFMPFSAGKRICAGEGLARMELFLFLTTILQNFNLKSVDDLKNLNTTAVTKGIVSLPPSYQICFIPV

[2] = Cell permeability across Caco-2 cell monolayer; assay type: in vitro ADME; details: human
Summary of the method: (§2)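 Bidirectional transport of 2 μM test compound across Caco-2 monolayers at pH 7.4, in duplicate, with final DMSO below 1%. Plates were held 2 hr at 37°C, 5% CO2, saturated humidity, without shaking. Starting, donor and receiver solutions were analysed by LC/MS/MS. Lucifer yellow rejection after transport checked monolayer integrity.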

CYP 1A2 = target: T2, CYP 1A2 (Homo sapiens, UniProt P05177); test: CYP inhibition in human liver microsomes; assay type: in vitro ADME
T2 sequence (P05177 1-516): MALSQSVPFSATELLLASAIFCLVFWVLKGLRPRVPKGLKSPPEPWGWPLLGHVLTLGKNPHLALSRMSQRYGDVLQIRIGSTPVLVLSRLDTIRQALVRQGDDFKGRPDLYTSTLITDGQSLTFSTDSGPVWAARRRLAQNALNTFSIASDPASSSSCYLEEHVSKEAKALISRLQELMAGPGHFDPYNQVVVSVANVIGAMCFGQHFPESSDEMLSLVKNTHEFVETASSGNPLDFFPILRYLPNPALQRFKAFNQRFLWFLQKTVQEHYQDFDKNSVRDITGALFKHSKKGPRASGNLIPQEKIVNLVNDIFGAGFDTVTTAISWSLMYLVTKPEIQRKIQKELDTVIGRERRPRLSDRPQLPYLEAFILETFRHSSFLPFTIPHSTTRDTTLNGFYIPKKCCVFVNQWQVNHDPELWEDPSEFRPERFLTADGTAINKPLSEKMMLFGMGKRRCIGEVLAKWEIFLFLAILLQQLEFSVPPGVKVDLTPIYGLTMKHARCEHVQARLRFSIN
Summary of the method: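 Known CYP450 probe substrates were incubated with human liver microsomes (0.05–0.2 mg/mL), 1 mM NADPH, 100 mM potassium phosphate pH 7.4 and 3 mM MgCl2 at 37°C, with or without 10 μM test compound, in duplicate. Reactions were quenched with a solution containing internal standards. Each substrate's signature metabolite was quantified by LC/MS/MS.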

[3] = Liver microsome stability, mouse; assay type: in vitro ADME
Summary of the method: (§3)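 Test compound (1 μM), alone or with ritonavir at 0.3, 1 or 3 μM, was incubated with 1 mg/mL mouse or human liver microsomes in 100 mM potassium phosphate pH 7.4 with 5 mM MgCl2. NADPH (final 1 mM) started the reaction at 37°C. Aliquots at 0–90 min were quenched in ice-cold methanol, centrifuged, diluted 1:1 with water, and analysed by LC-MS/MS. Propranolol was the positive control.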

CYP 3A4 = CYP 3A4 (Homo sapiens, UniProt P08684); test: CYP inhibition in human liver microsomes; assay type: in vitro ADME; details: for CYP Inhibition (% at 10 μM) 3A4-M: midazolam substrate; for CYP Inhibition (% at 10 μM) 3A4-T: testosterone substrate
Sequence of CYP 3A4 (P08684 whole entry): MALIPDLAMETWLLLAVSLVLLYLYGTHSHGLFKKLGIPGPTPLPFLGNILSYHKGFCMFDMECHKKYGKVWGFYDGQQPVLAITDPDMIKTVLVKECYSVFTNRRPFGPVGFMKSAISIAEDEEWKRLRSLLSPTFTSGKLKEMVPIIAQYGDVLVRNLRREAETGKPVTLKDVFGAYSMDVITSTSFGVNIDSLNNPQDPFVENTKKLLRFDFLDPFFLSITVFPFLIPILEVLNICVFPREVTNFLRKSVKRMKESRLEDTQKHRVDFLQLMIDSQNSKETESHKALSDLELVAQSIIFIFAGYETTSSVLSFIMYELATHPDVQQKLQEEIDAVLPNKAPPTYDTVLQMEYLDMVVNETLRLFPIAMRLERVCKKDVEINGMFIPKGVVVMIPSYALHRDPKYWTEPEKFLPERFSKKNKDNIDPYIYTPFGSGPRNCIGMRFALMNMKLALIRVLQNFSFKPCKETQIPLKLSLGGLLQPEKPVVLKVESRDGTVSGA

CYP 2B6 = target: T3, CYP 2B6 (Homo sapiens, UniProt P20813); test: CYP inhibition in human liver microsomes; assay type: in vitro ADME
T3 sequence (P20813 1-491): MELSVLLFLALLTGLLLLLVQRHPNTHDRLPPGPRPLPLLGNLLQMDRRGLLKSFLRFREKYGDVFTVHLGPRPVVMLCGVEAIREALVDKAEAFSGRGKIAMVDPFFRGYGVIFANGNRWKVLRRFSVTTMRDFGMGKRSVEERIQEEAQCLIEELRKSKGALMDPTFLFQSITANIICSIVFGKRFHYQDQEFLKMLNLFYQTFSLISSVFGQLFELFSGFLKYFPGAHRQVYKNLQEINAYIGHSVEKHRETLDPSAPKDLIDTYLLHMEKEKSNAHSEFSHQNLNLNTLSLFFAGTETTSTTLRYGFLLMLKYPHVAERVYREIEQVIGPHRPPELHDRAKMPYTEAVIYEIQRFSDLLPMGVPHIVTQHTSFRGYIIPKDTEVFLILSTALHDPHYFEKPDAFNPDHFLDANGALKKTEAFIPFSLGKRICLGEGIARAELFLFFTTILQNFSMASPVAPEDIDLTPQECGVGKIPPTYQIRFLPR

[4] = Cytotoxicity, CellTiter 96 assay in PBM cells; assay type: cell-based, human; details: human, peripheral blood mononuclear (PBM) cells
Summary of the method: as §1

[5] = Cytotoxicity, CellTiter 96 assay in CEM cells; assay type: cell-based, human; details: human, T lymphoblast (CEM) cells
Summary of the method: as §1

CYP 2C19 = CYP 2C19 (Homo sapiens, UniProt P33261); test: CYP inhibition in human liver microsomes; assay type: in vitro ADME
Sequence of CYP 2C19 (P33261 whole entry): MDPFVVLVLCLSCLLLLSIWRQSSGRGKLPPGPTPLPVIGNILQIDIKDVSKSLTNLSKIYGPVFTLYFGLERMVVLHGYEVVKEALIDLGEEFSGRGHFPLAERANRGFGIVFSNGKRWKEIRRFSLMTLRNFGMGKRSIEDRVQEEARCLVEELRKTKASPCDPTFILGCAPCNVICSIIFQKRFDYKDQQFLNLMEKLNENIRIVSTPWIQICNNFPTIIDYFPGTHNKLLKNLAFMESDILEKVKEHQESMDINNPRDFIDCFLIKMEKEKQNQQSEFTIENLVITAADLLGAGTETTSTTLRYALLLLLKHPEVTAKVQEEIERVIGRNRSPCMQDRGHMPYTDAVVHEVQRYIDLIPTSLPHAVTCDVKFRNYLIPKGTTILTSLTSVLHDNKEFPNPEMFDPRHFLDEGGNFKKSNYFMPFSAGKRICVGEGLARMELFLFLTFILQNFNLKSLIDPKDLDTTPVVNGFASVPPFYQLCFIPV

[6] = test system: HBV DNA replication in HepAD38 cells; test: Anti-HBV activity, 7-day assay in HepAD38 cells; assay type: cell-based, hepatitis B virus; details: for EC50: read-out: Anti-HBV activity EC50; for EC90: read-out: Anti-HBV activity EC90
[7] = Cytotoxicity, CellTiter 96 assay in Vero cells; assay type: cell-based, African green monkey; details: African green monkey, kidney (Vero) cells
Summary of the method: as §1

CYP 2C9 = CYP 2C9 (Homo sapiens, UniProt P11712); test: CYP inhibition in human liver microsomes; assay type: in vitro ADME
Sequence of CYP 2C9 (P11712 whole entry): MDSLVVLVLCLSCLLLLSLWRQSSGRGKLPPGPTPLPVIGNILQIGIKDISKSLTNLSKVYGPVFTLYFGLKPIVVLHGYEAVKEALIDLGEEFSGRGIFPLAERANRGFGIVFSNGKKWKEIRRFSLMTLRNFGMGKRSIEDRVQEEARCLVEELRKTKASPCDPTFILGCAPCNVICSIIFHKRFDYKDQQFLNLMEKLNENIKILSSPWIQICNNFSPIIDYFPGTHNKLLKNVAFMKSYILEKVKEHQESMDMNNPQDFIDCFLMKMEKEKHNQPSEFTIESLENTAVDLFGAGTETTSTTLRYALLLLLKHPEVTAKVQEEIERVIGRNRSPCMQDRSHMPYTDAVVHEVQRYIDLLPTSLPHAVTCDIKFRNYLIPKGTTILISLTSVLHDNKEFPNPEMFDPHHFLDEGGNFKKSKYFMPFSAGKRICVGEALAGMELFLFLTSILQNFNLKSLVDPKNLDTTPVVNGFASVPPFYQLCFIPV

[8] = Liver microsome stability, human; assay type: in vitro ADME
Summary of the method: as §3

CYP 2D6 = CYP 2D6 (Homo sapiens, UniProt P10635); test: CYP inhibition in human liver microsomes; assay type: in vitro ADME
Sequence of CYP 2D6 (P10635 whole entry): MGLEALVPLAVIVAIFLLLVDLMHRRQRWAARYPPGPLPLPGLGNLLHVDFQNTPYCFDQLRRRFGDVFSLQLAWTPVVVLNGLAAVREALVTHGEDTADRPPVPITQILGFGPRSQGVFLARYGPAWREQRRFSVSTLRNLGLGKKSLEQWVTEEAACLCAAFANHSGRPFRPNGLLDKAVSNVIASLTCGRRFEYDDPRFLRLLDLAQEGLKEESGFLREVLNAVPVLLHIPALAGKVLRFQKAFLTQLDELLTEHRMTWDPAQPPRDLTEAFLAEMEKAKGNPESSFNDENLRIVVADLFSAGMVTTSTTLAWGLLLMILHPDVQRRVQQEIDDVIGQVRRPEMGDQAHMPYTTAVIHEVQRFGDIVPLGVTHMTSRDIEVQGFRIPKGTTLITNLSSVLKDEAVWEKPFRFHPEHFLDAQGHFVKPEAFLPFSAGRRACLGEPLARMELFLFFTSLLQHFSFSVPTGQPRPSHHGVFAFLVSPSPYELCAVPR

HBV = details: humanized mouse model, in combination with entecavir; ref [7],[8]; cited from earlier work
[9] = test system: human hepatocellular carcinoma (HepG2) cells; test: Cytotoxicity, CellTiter 96 assay in HepG2 cells; assay type: cell-based; details: read-out: Cytotoxicity CC50 HepG2; HepG2 cells
Summary of the method: as §1

Caco-2 cell monolayer = test: Cell permeability across Caco-2 cell monolayer; assay type: in vitro ADME
Summary of the method: as §2

Formation of glutathione = assay type: in vitro ADME; details: human liver microsomes 1 mg/mL, 1 mM GSH, 60 min, 37°C
[10] = test system: human peripheral blood mononuclear (PBM) cells; test: Cytotoxicity, CellTiter 96 assay in PBM cells; assay type: cell-based; details: read-out: Cytotoxicity CC50 PBM; PBM cells
Summary of the method: as §1

hERG = hERG (Homo sapiens, UniProt Q12809); test: hERG inhibition, automated patch clamp in CHO cells; assay type: cell-based; details: room temperature
Sequence of hERG (Q12809 whole entry): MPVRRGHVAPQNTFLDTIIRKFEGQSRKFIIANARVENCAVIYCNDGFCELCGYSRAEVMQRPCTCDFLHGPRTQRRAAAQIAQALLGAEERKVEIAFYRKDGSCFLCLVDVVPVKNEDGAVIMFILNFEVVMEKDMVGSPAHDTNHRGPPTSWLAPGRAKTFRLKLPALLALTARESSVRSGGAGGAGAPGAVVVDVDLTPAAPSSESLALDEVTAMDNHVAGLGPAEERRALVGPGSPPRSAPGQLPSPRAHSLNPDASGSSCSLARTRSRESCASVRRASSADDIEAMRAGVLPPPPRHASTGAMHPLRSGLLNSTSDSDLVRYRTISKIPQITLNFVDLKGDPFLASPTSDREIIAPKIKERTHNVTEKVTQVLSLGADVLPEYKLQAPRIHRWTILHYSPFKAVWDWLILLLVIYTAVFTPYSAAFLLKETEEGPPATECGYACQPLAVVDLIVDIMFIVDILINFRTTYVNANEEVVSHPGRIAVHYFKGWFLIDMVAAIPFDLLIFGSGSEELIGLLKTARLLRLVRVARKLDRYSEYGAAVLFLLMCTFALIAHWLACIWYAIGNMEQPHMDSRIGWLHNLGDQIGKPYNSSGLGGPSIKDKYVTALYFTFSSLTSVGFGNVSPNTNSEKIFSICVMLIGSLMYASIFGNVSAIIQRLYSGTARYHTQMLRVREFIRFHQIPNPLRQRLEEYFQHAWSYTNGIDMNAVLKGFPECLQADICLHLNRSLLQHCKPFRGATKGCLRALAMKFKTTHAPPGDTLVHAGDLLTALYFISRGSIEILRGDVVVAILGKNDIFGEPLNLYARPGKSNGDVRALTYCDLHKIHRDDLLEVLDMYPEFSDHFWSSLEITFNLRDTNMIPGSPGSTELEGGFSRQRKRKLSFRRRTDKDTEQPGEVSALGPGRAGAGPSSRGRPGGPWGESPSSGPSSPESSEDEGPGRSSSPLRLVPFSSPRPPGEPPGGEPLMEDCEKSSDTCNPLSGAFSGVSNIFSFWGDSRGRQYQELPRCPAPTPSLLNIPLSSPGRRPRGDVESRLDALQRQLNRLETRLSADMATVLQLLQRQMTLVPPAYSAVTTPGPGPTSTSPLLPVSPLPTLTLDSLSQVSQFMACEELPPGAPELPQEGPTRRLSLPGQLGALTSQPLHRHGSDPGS
Summary of the method: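 Test article was applied at concentrations up to 10 μM, with n ≥ 3 per compound.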

[11] = test system: human T lymphoblast (CEM) cells; test: Cytotoxicity, CellTiter 96 assay in CEM cells; assay type: cell-based; details: read-out: Cytotoxicity CC50 CEM; CEM cells
Summary of the method: as §1

[12] = test system: African green monkey kidney (Vero) cells; test: Cytotoxicity, CellTiter 96 assay in Vero cells; assay type: cell-based; details: read-out: Cytotoxicity CC50 Vero; Vero cells
Summary of the method: as §1

[13] = Hepatitis B virus, HePAD38, 168 h
[14] = HepAD38 cells, 7-day assay, HBV DNA

C#CCn1c(C)c(C(=O)C(=O)NC(C)(C)C#C)c(C)c1C(=O)Nc1ccc(F)c(F)c1 [Compound 10a, N-(3,4-Difluorophenyl)-3,5-dimethyl-4-(2-((2-methylbut-3-yn-2-yl)amino)-2-oxoacetyl)-1-(prop-2-yn-1-yl)-1H-pyrrole-2-carboxamide]
CC50 [1]: > 100 µM
CYP Inhibition (% at 10 μM) 2C8 (CYP 2C8): 95%
Papp A→B at 2 h, 2 μM ([2]; Caco-2, pH 7.4): 33.5 ×10⁻⁶ cm/s
Papp B→A at 2 h, 2 μM ([2]; Caco-2, pH 7.4): 10.9 ×10⁻⁶ cm/s
recovery at 2 h, 2 μM ([2]; Caco-2, pH 7.4, Mean Recovery % A-B, Caco-2, A-B): 100%
recovery at 2 h, 2 μM ([2]; Caco-2, pH 7.4, Mean Recovery % B-A, Caco-2, B-A): 74.6%
CYP Inhibition (% at 10 μM) 1A2 (CYP 1A2): 9%
fold improvement of half-life on co-incubation with ritonavir ([3]; mouse liver microsomes, ritonavir at ratios up to 1/3): 45 fold
half-life at 1 μM ([3]; mouse, mouse liver microsomes, pH 7.4): 2.4 min
CYP Inhibition (% at 10 μM) 3A4-M (CYP 3A4): 40%
CYP Inhibition (% at 10 μM) 3A4-T (CYP 3A4): 40%
CYP Inhibition (% at 10 μM) 2B6 (CYP 2B6): 5%
CC50 [4]: > 100 µM
CC50 [5]: > 100 µM
CYP Inhibition (% at 10 μM) 2C19 (CYP 2C19): 34%
EC50 [6, 13]: 0.02 ± 0.03 nM
EC90 [6, 13]: 0.0016 ± 0.0008 µM
CC50 [7]: > 100 µM
CYP Inhibition (% at 10 μM) 2C9 (CYP 2C9): 40%
fold improvement of half-life on co-incubation with ritonavir ([8]; human liver microsomes, ritonavir at ratios up to 1/3): two-fold
half-life at 1 μM ([8]; human, human liver microsomes, pH 7.4): 9 min
CYP Inhibition (% at 10 μM) 2D6 (CYP 2D6): 8%

C#CCNC(=O)C(=O)c1c(C)c(C(=O)Nc2ccc(F)c(F)c2)n(C)c1C [GLP-26, reference compound]
antiviral response (HBV): sustained antiviral response up to 12 weeks post treatment
CC50 [9]: > 100 µM
CYP Inhibition (% at 10 μM) 2C8 (CYP 2C8): 54%
Permeability A-B (Caco-2 cell monolayer; Caco-2, 2 μM, pH 7.4, 2 hr, A-B): 23.5 10^−6 cm/s
Permeability B-A (Caco-2 cell monolayer; Caco-2, 2 μM, pH 7.4, 2 hr, B-A): 22.8 10^−6 cm/s
Mean Recovery % A-B (Caco-2 cell monolayer; Caco-2, A-B): 86.3%
Mean Recovery % B-A (Caco-2 cell monolayer; Caco-2, B-A): 98.7%
CYP Inhibition (% at 10 μM) 1A2 (CYP 1A2): −9.6%
Liver microsome stability t1/2 Mouse ([3]; mouse liver microsomes 1 mg/mL, compound alone): 41 min
CYP Inhibition (% at 10 μM) 3A4-M (CYP 3A4): −7.2%
CYP Inhibition (% at 10 μM) 3A4-T (CYP 3A4): 8.3%
GSH % Reactive metabolites at 25 μM (Formation of glutathione): 0.8%
CYP Inhibition (% at 10 μM) 2B6 (CYP 2B6): −1.6%
CC50 [10]: > 100 µM
hERG % Inhibition at 10 μM (hERG): 46.6%
CC50 [11]: > 100 µM
CYP Inhibition (% at 10 μM) 2C19 (CYP 2C19): 15.9%
EC50 [6, 14]: 4.6 ± 2 nM
EC90 [6, 14]: 0.0168 ± 0.0071 µM
CC50 [12]: 46 ± 30 µM
CYP Inhibition (% at 10 μM) 2C9 (CYP 2C9): 11.7%
Liver microsome stability t1/2 Human ([8]; human liver microsomes 1 mg/mL, compound alone): >60 min
CYP Inhibition (% at 10 μM) 2D6 (CYP 2D6): 9.5%

From article PMC10765384 (Bioorganic chemistry, 2023)
